Measurements taken from ChEMBL document CHEMBL1799964, “Synthesis of novel vitamin K2 analogues with modification at the ω-terminal position and their biological evaluation as potent steroid and xenobiotic receptor (SXR) agonists” (J Med Chem, 2011).

Tests used:
[1] = molecular target: T1, Nuclear receptor subfamily 1 group I member 2 (Homo sapiens, UniProt O75469); test: Binding affinity to human SXR transfected in human HepG2 cells coexpressing GAL4 assessed as transcriptional activation at 5 X 10^-6 M after 48 hrs by luciferase reporter gene assay; format: cell-based; settings: hepg2, 48 h, 5 µM
T1 sequence (O75469 whole entry): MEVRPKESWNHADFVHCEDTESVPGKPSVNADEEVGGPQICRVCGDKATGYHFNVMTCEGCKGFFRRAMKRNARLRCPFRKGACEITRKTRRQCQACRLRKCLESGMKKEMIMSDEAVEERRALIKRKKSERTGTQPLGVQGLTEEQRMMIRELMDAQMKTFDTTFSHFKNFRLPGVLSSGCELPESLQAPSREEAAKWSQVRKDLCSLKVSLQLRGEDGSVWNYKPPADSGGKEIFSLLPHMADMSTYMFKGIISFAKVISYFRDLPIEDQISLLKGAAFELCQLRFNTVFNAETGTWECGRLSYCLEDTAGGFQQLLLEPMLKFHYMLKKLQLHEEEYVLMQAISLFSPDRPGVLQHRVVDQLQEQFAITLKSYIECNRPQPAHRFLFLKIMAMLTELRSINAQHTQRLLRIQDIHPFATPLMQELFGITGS
How it was run: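 HepG2 cells (2 x 10⁵/well) transfected by Lipofectamine with pM-SXR (0.1 μg), pGVP2-GAL2 luciferase reporter (1.0 μg) and pRL-CMV (0.05 μg). Mean ± SD of three independent experiments; Student's t test.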

[2] = molecular target: T1, Nuclear receptor subfamily 1 group I member 2; test: Agonist activity at human SXR transfected in human HepG2 cells coexpressing GAL4 assessed as activation of receptor-mediated CYP3A4 gene transcription at 1 X 10^-6 M after 48 hrs by luciferase reporter gene assay; settings: hepg2, 48 h, 1 µM
Homo sapiens = test: Drug level in osteoporotic patient at 45 […] administered daily; format: ADME, organism-based; settings: in vivo, read-out: Drug uptake

Row | SMILES | Activity [1] | Activity [2] | concentration (Homo sapiens) [nM]
1 | CC(C)=CCC/C(C)=C/CC/C(C)=C/CC1=C(C)C(=O)c2ccccc2C1=O | Active | Active | –
2 | CC1=C(C/C=C(\C)CC/C=C(\C)CC/C=C(\C)CO)C(=O)c2ccccc2C1=O | Not Active | Active | –
3 | CC(C)=CCC/C(C)=C/CC1=C(C)C(=O)c2ccccc2C1=O [MENAQUINONE-2] | Active | – | –
4 | CC1=C(C/C=C(\C)CC/C=C(\C)CO)C(=O)c2ccccc2C1=O | Not Active | Active | –
5 | CC1=C(C/C=C(\C)CC/C=C(\C)Cc2ccccc2)C(=O)c2ccccc2C1=O | Active | Active | –
6 | CC(C)=CCC1=C(C)C(=O)c2ccccc2C1=O | Active | Active | –
7 | CC(C)=CCC/C(C)=C/CC/C(C)=C/CC/C(C)=C/CC1=C(C)C(=O)c2ccccc2C1=O [MENATETRENONE] | Active | Active | 1000
8 | CO[C@H]1/C=C/O[C@@]2(C)Oc3c(C)c(O)c4c(O)c(c(/C=N/N5CCN(C)CC5)c(O)c4c3C2=O)NC(=O)/C(C)=C\C=C\[C@H](C)[C@H](O)[C@@H](C)[C@@H](O)[C@@H](C)[C@H](OC(C)=O)[C@@H]1C [RIFAMPIN] | Active | – | –
9 | CC1=C(C/C=C(\C)CC/C=C(\C)CC/C=C(\C)Cc2ccccc2)C(=O)c2ccccc2C1=O | Active | Active | –
10 | CC1=C(C/C=C(\C)CC/C=C(\C)CC/C=C(\C)CC/C=C(\C)CO)C(=O)c2ccccc2C1=O | Not Active | Active | –
